The nature of data set [1]: Antiproliferative activity against gefitinib-resistant human NCI-H1975 cells after 1 to 3 days by MTS assay. It counts as functional. The essentials:
(§1)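 Cells seeded at 3 × 10^3 (Skbr3) or 2 × 10^3 (H1975) per well and left to attach overnight, then exposed to varying compound concentrations or 1% DMSO vehicle at 37 °C for 1, 2 and 3 days. Viability read by MTS colorimetric assay at 490 nm and expressed as percent of DMSO-only absorbance. Skbr3 in RPMI 1640 with 25 mM HEPES; H1975 in RPMI 1640 with L-glutamine; both with 10% FBS and penicillin/streptomycin.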
(In general: Formazan colour is commonly taken as a measure of viable cells.)

Data set [2] is described as follows: Antiproliferative activity against Her2-overexpressing human SKBR3 cells after 1 to 3 days by MTS assay. In kind it is functional. Conditions: SK-BR-3. The essentials:
as §1

In data set [3] the target is Heat shock protein HSP 90-alpha (Homo sapiens, UniProt P07900). Put plainly: Inhibition of fluorescein isothiocyanate labeled geldanamycin binding to N-terminal domain of full length human recombinant Hsp90alpha expressed in Escherichia coli BL21 (DE3) after 14 hrs by fluorescence polarization assay. On the technique in general: Fluorescence polarisation rises when a labelled molecule tumbles more slowly, as on binding a larger partner.

For data set [4], the system named is NCI-H1975. Put plainly: Induction of apoptosis in gefitinib-resistant human NCI-H1975 cells assessed as necrotic cells at 0.5 uM after 24 hrs by Annexin V-FITC/propidium iodide staining based flow cytometry (reference value: 2.68%). In kind it is functional.
In data set [5] the test system is NCI-H1975. Description: cells. Conditions: Homo sapiens, NCI-H1975, 24 h, read-out: Activity.
The next data set deals with Cytochrome P450 2C9 (Homo sapiens, UniProt P11712). Put plainly: Inhibition of CYP2C9 in human liver microsomes assessed as tolbutamide 4-methylhydroxylation by LC/MS/MS analysis. It counts as ADME. In a few lines: (§2)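 Pooled human liver microsomes incubated without and with compound at 0–50 µM final (acetonitrile below 0.5%); probe activities in cocktail incubation: phenacetin O-deethylation (CYP1A2), tolbutamide 4-hydroxylation (2C9), omeprazole hydroxylation (2C19), dextromethorphan O-demethylation (2D6), midazolam 1'-hydroxylation (3A). Metabolites quantified by tandem mass spectrometry; duplicates; IC50 derived.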
Background: Liver microsomes are vesicles of endoplasmic reticulum, rich in cytochrome P450 enzymes.

Data set [6] has as its system Mus musculus. Put plainly: Decrease of Akt level in human NCI-H1975 cells xenografted in NOD-scid IL2Rgamma-null mouse at 10 mg/kg, ip administered daily followed by weekend rest for 2 weeks by immunohistochemical analysis. In kind it is functional, organism-based.
Data set [7] has as its system NCI-H1975. Put plainly: Induction of apoptosis in gefitinib-resistant human NCI-H1975 cells assessed as cleavage of caspase 8 at 0.5 uM after 24 hrs by Western blot analysis. In kind it is functional, cell-based. The essentials: (§3)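 H1975 cells seeded 1 × 10^6 per 100 mm dish, attached overnight, exposed 24 h to 0.05, 0.1, 0.5, 1 and 2 µM compound, with 1% DMSO and 1 µM geldanamycin as controls. Lysed in Tris-HCl pH 7.6/NaCl/NP-40/deoxycholate/SDS buffer; 30 µg per lane SDS-PAGE, PVDF, 5% milk block, specific antibodies (PARP, caspase 3, cleaved caspase 3/8, β-actin), HRP secondary, ECL detection.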

Data set [8] is described as follows: Effect on beta-actin level in gefitinib-resistant human NCI-H1975 cells at 0.05 to 2 uM after 24 hrs by Western blot analysis. It counts as ADME, cell-based. The conditions noted are these: nci-h1975, 24 h. In a few lines:
as §3

A further data set deals with Cytochrome P450 2C19 (Homo sapiens, UniProt P33261). Description: Inhibition of CYP2C19 in human liver microsomes assessed as omepraozle hydroxylation by LC/MS/MS analysis. In kind it is ADME. In a few lines:
as §2

The target in a further data set is T1, Cytochrome P450 1A2 (Homo sapiens, UniProt P05177).
T1 sequence (P05177 whole entry): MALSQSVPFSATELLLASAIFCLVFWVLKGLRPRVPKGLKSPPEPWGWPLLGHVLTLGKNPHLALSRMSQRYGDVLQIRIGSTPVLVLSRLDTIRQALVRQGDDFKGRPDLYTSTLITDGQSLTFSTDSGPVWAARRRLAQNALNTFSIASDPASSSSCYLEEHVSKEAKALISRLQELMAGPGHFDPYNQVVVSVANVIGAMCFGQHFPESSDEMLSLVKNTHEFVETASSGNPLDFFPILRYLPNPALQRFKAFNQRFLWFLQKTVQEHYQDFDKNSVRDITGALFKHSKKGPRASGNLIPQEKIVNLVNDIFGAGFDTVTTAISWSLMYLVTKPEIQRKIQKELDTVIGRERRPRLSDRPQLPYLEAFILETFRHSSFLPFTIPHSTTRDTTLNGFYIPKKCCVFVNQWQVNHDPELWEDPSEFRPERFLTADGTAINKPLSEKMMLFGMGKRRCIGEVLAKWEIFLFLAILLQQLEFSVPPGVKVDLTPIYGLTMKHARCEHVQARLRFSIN
Put plainly: Inhibition of CYP1A2 in human liver microsomes assessed as phenacetin O-deethylation by LC/MS/MS analysis. It counts as ADME. In a few lines: as §2

For the next data set, the target named is CYP3A (Homo sapiens, UniProt P08684+P20815+P24462+Q9HB55). Description: Inhibition of CYP3A in human liver microsomes assessed as midazolam 1'-hydroxylation by LC/MS/MS analysis. It counts as ADME. The conditions noted are these: probe midazolam (1'-hydroxylation). The essentials:
as §2

Data set [9] has as its system NCI-H1975. Description: Induction of apoptosis in gefitinib-resistant human NCI-H1975 cells assessed as early apoptotic cells at 0.5 uM after 24 hrs by Annexin V-FITC/propidium iodide staining based flow cytometry (reference value: 1.85%). In kind it is functional.
Data set [10] concerns the target T2, Heat shock protein HSP90 (Homo sapiens) (UniProt P07900+P08238). Conditions: NCI-H1975, 0.05 to 2 uM.
Another data set addresses Cytochrome P450 2D6 (Homo sapiens, UniProt P10635). Put plainly: Inhibition of CYP2D6 in human liver microsomes assessed as dextromethorphan O-demethylation by LC/MS/MS analysis. It counts as ADME. In a few lines:
as §2

The test system of data set [11] is NCI-H1975. Description: Induction of apoptosis in gefitinib-resistant human NCI-H1975 cells assessed as cleavage of PARP at 0.5 uM after 24 hrs by Western blot analysis. It counts as functional, cell-based. In a few lines:
as §3

The subject of data set [12] is NCI-H1975. Description: Induction of apoptosis in gefitinib-resistant human NCI-H1975 cells assessed as viable cells at 0.5 uM after 24 hrs by Annexin V-FITC/propidium iodide staining based flow cytometry (reference value: 92.68%). It counts as functional. The conditions noted are these: NCI-H1975, 24 h, read-out: Activity.
Data set [13] has as its system NCI-H1975. Put plainly: Induction of apoptosis in gefitinib-resistant human NCI-H1975 cells assessed as late apoptotic cells at 0.5 uM after 24 hrs by Annexin V-FITC/propidium iodide staining based flow cytometry (reference value: 2.79%). It counts as functional.
Data set [14] has as its system NCI-H1975. Description: Induction of apoptosis in gefitinib-resistant human NCI-H1975 cells assessed as cleavage of caspase 3 at 0.5 uM after 24 hrs by Western blot analysis. In kind it is functional, cell-based. In a few lines: as §3
Data set [15] deals with T2, Heat shock protein HSP90 (Homo sapiens). Conditions: NCI-H1975, 0.05 to 2 uM. This is another data set of the same source.
For data set [16] the target is unchanged. The conditions noted are these: NCI-H1975, 0.05 to 2 uM. The source holds these as a separate data set.
Data set [17] relates to Mus musculus. Put plainly: Toxicity in NOD-scid IL2Rgamma-null mouse xenografted with human NCI-H1975 cells assessed as body weight loss at 10 mg/kg, ip administered daily followed by weekend rest for 2 weeks measured twice per week during compound dosing. The conditions noted are these: in vivo, 336 h. It counts as organism-based. In a few lines:
(§4)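 NSG mice (8 per group, randomised) received 2.0 × 10^6 H1975 cells s.c. in the left flank on day zero. Dosing began once tumours reached 500 mm3: i.p. at 10 mg/kg or DMSO vehicle, daily with weekend rest, for 2 weeks. Body weight tracked and deaths recorded during treatment. Housing in individually ventilated cages at 25±2 °C with a 12 h light-dark cycle.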

Data set [18] has as its target T2, Heat shock protein HSP90 (Homo sapiens). Conditions: NCI-H1975, 0.05 to 2 uM. The source holds these as a separate data set.
Data set [19] shares this target. The conditions noted are these: NCI-H1975, 0.05 to 2 uM. The source holds these as a separate data set.
The target is the same in data set [20]. The conditions noted are these: NCI-H1975, 0.05 to 2 uM. The source holds these as a separate data set.
In data set [21] the test system is Mus musculus. Put plainly: Toxicity in NOD-scid IL2Rgamma-null mouse xenografted with human NCI-H1975 cells assessed as mortality at 10 mg/kg, ip administered daily followed by weekend rest for 2 weeks measured twice per week during compound dosing. In kind it is organism-based. Conditions: in vivo, 336 h. The essentials:
as §4

The test system of data set [22] is NCI-H1975. Put plainly: Antitumor activity against human NCI-H1975 cells xenografted in NOD-scid IL2Rgamma-null mouse assessed as tumor growth inhibition at 10 mg/kg, ip administered daily followed by weekend rest for 2 weeks measured twice per week during compound dosing. In kind it is functional, organism-based.

pIC50: −log10 of the molar value. Active and inactive are the calls of the source. The rule behind the calls is not given here.

Cytochrome P450 2D6, sequence (P10635 whole entry): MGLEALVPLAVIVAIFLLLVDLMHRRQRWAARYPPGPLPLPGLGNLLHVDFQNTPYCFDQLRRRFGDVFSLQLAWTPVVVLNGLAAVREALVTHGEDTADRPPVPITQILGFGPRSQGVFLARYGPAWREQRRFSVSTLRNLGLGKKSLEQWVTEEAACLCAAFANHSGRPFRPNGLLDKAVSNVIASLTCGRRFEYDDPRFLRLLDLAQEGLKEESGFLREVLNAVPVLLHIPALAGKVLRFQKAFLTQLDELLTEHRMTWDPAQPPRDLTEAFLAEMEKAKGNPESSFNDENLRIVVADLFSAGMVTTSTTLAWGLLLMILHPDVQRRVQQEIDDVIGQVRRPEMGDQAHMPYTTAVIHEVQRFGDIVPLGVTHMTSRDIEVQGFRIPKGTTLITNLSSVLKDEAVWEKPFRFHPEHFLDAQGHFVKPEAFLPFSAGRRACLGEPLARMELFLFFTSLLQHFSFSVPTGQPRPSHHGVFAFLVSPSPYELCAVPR
Cytochrome P450 2C19, sequence (P33261 whole entry): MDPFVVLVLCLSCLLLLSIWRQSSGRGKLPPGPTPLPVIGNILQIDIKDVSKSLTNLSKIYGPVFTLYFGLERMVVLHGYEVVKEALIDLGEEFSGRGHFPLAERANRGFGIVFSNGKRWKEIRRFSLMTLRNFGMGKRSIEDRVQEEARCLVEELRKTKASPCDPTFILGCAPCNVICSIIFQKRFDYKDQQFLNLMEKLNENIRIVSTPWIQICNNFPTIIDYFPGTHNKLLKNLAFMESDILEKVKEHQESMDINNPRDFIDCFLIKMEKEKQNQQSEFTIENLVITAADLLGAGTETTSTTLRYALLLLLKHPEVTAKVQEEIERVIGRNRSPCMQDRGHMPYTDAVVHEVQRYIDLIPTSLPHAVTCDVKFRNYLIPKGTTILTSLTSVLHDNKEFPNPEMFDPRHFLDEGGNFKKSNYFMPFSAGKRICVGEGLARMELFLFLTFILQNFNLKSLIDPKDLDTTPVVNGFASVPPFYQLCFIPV
Cytochrome P450 2C9, sequence (P11712 whole entry): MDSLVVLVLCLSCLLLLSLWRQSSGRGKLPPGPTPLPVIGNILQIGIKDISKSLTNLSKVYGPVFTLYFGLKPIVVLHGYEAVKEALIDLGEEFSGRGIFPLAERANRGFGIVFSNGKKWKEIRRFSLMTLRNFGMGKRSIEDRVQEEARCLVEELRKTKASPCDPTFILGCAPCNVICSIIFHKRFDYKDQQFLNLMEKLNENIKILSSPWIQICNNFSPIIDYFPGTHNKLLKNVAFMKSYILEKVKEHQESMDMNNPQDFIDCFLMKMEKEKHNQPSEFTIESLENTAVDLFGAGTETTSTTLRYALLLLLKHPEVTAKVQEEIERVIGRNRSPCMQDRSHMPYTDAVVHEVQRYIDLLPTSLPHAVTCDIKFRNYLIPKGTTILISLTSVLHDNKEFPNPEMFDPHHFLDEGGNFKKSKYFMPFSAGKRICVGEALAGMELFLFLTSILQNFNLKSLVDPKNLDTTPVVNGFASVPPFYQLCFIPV

As usually defined, the GI50 is the concentration at which growth is held to half of that of the control. A high value points to lower sensitivity of the cells. One may read the pIC50 as the IC50 on a negative log10 scale, so that one unit is a factor of ten. On to `O=C(c1cc(Cl)c(O)cc1O)N1CCN(c2ccccc2)CC1`, for which the 50% growth inhibitory concentration (GI50) in [1] worked out at 19.1 µM; in data set [2], 9.3 µM. Further, in data set [3], the pIC50 is 6.32.

Turning to `CC(C)c1cc(C(=O)N2CCc3sccc3C2)c(O)cc1O`, the Activity in the data set on NCI-H1975 [4] is 3.67%; in data set [8], “Non-Toxic”; with NCI-H1975 [9], 8.67%; in the data set on NCI-H1975 [13], 3.77%; in the data set on Mus musculus [17] it was “Non-Toxic”; with Mus musculus [21] it was “Non-Toxic”. The viability at 1 µM in the data set on NCI-H1975 [5] is 76%. Further, the pIC50 is less than 4.30 on Cytochrome P450 2C9; less than 4.30 on Cytochrome P450 2C19; less than 4.30 on Cytochrome P450 1A2; less than 4.30 on CYP3A; less than 4.30 at Cytochrome P450 2D6; 7.30 in [3]. Besides, the outcome in the data set with Mus musculus [6], with NCI-H1975 [7], with NCI-H1975 [11] and in the data set on NCI-H1975 [14] was Active. Moreover, the results for the GI50 in data set [1] and in data set [2] were 0.31 µM and 0.11 µM, respectively. Also, the inhibition entry in data set [10], in [15], in data set [16], in [18], in [19] and in data set [20] was “Active” in each case. In addition, the viability at 0.5 µM in the data set with NCI-H1975 [12] was found to be 83.9%. Moreover, the TGI result in the data set on NCI-H1975 [22] was “Active”.

Regarding `COC1=C2C[C@@H](C)C[C@H](OC)[C@H](O)[C@@H](C)/C=C(\C)[C@H](OC(N)=O)[C@@H](OC)/C=C\C=C(/C)C(=O)NC(=CC1=O)C2=O` [GELDANAMYCIN], the viability at 1 µM with NCI-H1975 [5] amounted to 65.7%. Moreover, the concentration for 50% growth inhibition (GI50) in data set [1] was 0.56 µM; in [2], 0.43 µM.

Regarding `O=C(c1cc(Cl)c(O)cc1O)N1CCc2ccccc2C1`, the concentration for 50% growth inhibition (GI50) turned out to be 19.9 µM in data set [1] and 7.1 µM in [2]. Further, in data set [3], the negative-log IC50 (pIC50) is 6.74.

Take `O=C(Nc1ccc(O)cc1)c1cc(Cl)c(O)cc1O`: the concentration for 50% growth inhibition (GI50) in data set [1] is more than 50 µM. Besides, in [3], the pIC50 was less than 6.00.

Take `Oc1cc(O)c(-c2nc3ccccc3o2)cc1Cl`: the GI50 in data set [1] and in [2] was more than 50 µM throughout. Further, the pIC50 in data set [3] is less than 6.00.

In the case of `O=C(Nc1ccccc1)c1cc(Cl)c(O)cc1O`, the GI50 in data set [1] is more than 50 µM. Besides, in data set [3], the negative-log IC50 (pIC50) was less than 6.00.

With `O=C(c1cc(Cl)c(O)cc1O)N1CCc2ccsc2C1`, the figures for the 50% growth inhibitory concentration (GI50) in data set [1] and in data set [2] were 8.7 µM and 5.4 µM, respectively. Besides, the negative logarithm of the IC50 (pIC50) in data set [3] is 6.87.

The values are drawn from ChEMBL document CHEMBL3877290, “Targeting the entry region of Hsp90's ATP binding pocket with a novel 6,7-dihydrothieno[3,2-c]pyridin-5(4H)-yl amide” (Eur J Med Chem, 2016).
